Measurements published in publication PMC9305987 (Nature cell biology, 2022).
Like-named read-outs stand apart in the source and are kept apart here.

Legend:
[1] = system: RAW264.7 mouse macrophages; test: Intracellular ITA accumulation by LC-MS/MS; assay type: cell-based; conditions: RAW264.7, dose-dependent
[2] = system: HEK293T cells overexpressing mTET2^CD; test: Global 5hmC by immunofluorescence in TET2-overexpressing cells; assay type: cell-based; conditions: for Effect on 5hmC: HEK293T overexpressing mTET2^CD
Method in brief: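 TET2-overexpressing HEK293T cells were treated with OI alone or with rising amounts of dimethyl-α-KG. 5hmC immunofluorescence: Triton X-100 permeabilization, 2 N HCl denaturation for 30 min, Tris pH 8.5 neutralization, BSA block, anti-5hmC overnight at 4°C, fluorescent secondary, DAPI counterstain. Two independent experiments.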

[3] = system: HEK293T cells overexpressing TET3; test: Global 5hmC by dot-blot and LC-MS/MS in TET3-overexpressing cells; assay type: cell-based
Method in brief: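 For dot-blot, genomic DNA was spotted on nitrocellulose, UV-crosslinked for 20 min, blocked in 5% milk, probed with anti-5hmC overnight at 4°C and HRP secondary, then scanned. Global 5hmC was also measured by LC-MS/MS, mean with S.D. of 3 independent experiments.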

[4] = system: TET2-overexpressing HEK293T cells; test: Global histone methylation markers by western blot; assay type: cell-based
[5] = system: bone marrow-derived macrophages (BMDMs); test: Global 5hmC quantification by LC-MS/MS in BMDMs; assay type: cell-based, mouse; conditions: 0.5 mM OI or increased concentrations of ITA, 8 hours; for Reduction of global 5hmC: Tet2^+/+ BMDMs; for Effect on global 5hmC: Tet2^−/− BMDMs
Tet2^+/+ BMDMs = test: 5hmC mapping by hMeDIP-seq in BMDMs; assay type: cell-based, mouse; conditions: 0.5 mM OI, 8 hours
RAW264.7 cells [6] = test: qRT-PCR of LPS-induced genes; assay type: cell-based, mouse
Method in brief: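 Alternatively, cells got LPS for 2 h, then OI for 2 h, or LPS plus dimethyl-α-KG (0.5, 1, 2 mM). mRNA was measured by qRT-PCR with β-actin as housekeeping control. Nfkbiz data are means with S.D. of 3 independent experiments.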

mTET2^CD = molecular target: T1, mTET2^CD (Mus musculus, UniProt Q4JK59); assay type: biochemical; conditions: for Inhibition of mTET2^CD activity in presence of excess α-KG: fixed concentration of inhibitor, variable α-KG
T1 sequence (Q4JK59 1042-1912 limits assumed): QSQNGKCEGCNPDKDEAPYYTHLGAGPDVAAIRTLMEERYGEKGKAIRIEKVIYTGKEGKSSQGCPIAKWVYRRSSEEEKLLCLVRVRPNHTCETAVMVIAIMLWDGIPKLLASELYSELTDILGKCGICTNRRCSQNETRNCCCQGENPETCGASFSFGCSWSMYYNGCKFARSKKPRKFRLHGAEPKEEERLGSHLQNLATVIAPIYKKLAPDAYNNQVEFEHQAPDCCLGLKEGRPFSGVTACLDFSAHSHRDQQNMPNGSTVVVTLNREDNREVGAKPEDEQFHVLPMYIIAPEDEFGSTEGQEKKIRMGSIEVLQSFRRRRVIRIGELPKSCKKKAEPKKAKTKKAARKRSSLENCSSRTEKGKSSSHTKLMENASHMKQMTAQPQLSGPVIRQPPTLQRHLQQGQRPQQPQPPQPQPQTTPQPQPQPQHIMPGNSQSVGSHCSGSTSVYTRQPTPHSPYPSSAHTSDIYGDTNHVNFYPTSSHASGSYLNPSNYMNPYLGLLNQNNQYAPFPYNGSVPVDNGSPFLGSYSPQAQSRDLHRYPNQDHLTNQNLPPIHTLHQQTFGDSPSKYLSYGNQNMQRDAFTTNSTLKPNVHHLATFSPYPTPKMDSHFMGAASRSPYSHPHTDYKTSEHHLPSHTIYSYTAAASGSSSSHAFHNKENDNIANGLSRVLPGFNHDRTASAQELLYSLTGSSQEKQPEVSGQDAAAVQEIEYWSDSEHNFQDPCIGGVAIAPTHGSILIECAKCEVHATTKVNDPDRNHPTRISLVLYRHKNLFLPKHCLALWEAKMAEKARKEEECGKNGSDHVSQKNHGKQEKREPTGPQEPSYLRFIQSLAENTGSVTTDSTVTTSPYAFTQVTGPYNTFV

[7] = molecular target: recombinant human TET2^CD (Homo sapiens, UniProt Q6N021); test: Saturation transfer difference; assay type: binding
Method in brief: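 Spectra were run at 25°C, 700 MHz, cryoprobe, carrier on water. A 3-s saturation used a 50-ms EBurp2 pulse (0.75 ppm bandwidth) centred at 0.8 ppm for difference or −40 ppm for reference spectra.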

[8] = system: TET2^CD mutant, i.e. R1896M or S1898F; test: STD NMR binding to TET2^CD mutants; parameters: species or system human
peritoneal leukocytes = test: Genomic 5hmC and 5mC in peritoneal leukocytes after i.p. ITA, LC-MS/MS; assay type: in vivo, mouse; conditions: 50 mg/kg ITA i.p. prior to LPS 25 mg/kg
LPS-induced sepsis = test: Mouse model of LPS-induced sepsis; assay type: in vivo; conditions: Tet2^−/− mice
Irg1-KO RAW264.7 cells = test: SDH inhibition, succinate and 5hmC in LPS-stimulated Irg1-KO macrophages; assay type: cell-based, mouse; conditions: 3-NPA 1 mM, LPS-stimulated Irg1-KO RAW264.7
RAW264.7 cells [9] = test: Genomic 5hmC by IF staining in LPS-treated macrophages; assay type: cell-based, mouse; conditions: LPS 12 hours then 1 mM for 12 hours
Method in brief: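 RAW264.7 cells (DMEM, 10% FBS) were challenged with LPS for 12 h, then given dimethyl-α-KG (1 mM) for 12 h. Cells were permeabilized with 0.3% Triton X-100 for 15 min, DNA denatured with 2 N HCl for 30 min, and neutralized with 100 mM Tris-HCl pH 8.5. Staining used 3% BSA block, anti-5hmC at 4°C overnight, Alexa Fluor 594 secondary for 1 h, and DAPI, then fluorescence microscopy.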

For `C=C(CC(=O)OCCCCCCCC)C(=O)O` [OI, octyl-ITA], the “Time to intracellular accumulation of ITA” value [1] was < 30 s, the “Effect on 5hmC” value [2] was “dose-dependently reduced 5hmC” and the “Effect on global 5hmC” value [3] was “decreased global 5hmC”. For the same compound, the “Effect on global histone methylation” value [4] was “no detectable effect”, the “Reduction of global 5hmC” value [5] was ≤ 95% and the “Effect on global 5hmC” value [5] was “little effect”. For the same compound, the “5hmC by hMeDIP-seq” value (Tet2^+/+ BMDMs) was “decreased 5hmC at both promoters and intragenic regions”, the “Nfkbiz mRNA expression” value (RAW264.7 cells [6]; LPS-stimulated Tet2-KO cells) was “failed to affect” and the “LPS-induced mRNA expression of Nfkbiz, Il-6, Cxcl9/10/11” value (RAW264.7 cells [6]; Tet2-WT, LPS 2 hours then OI 2 hours) was “hindered”.

With `O=C(O)CC[C@H](O)C(=O)O` [L-2-HG] the “Inhibition of mTET2^CD activity in presence of excess α-KG” value (mTET2^CD) was “overcome dose-dependently by excess α-KG”.

`C=C(CC(=O)O)C(=O)O` [ITA, itaconic acid] was tested, and the IC50 (mTET2^CD) was 171 µM, the “Inhibition of mTET2^CD activity in presence of excess α-KG” value (mTET2^CD) was “overcome dose-dependently by excess α-KG” and the “Binding to recombinant human TET2^CD (STD NMR)” value [7] was “bound directly”. For the same compound, the “ITA-TET2^CD binding in presence of α-KG (STD NMR)” value ([7]; competition with α-KG) was “blocked by α-KG”, the “Binding to TET2^CD mutants R1896M or S1898F (STD NMR)” value [8] was “abolish the binding” and the “Time to intracellular accumulation of ITA” value [1] was < 30 s. For the same compound, the “Effect on global 5hmC” value [3] was “decreased global 5hmC”, the “Reduction of global 5hmC” value [5] was ≤ 95% and the “Effect on global 5hmC” value [5] was “little effect”. The “Suppression of LPS-induced chemokine and cytokine genes upon Tet2 deletion” value (RAW264.7 cells [6]; unmodified ITA 3 mM, Tet2-WT vs Tet2-KO) was “completely abolished by Tet2 deletion”, the “5mC in peritoneal leukocytes” value (peritoneal leukocytes) was “unaffected” and the “Reduction of 5hmC in peritoneal leukocytes” value (peritoneal leukocytes; 2 hours post LPS) was ≤ 36%. For the same compound, the “Anti-inflammatory and protective effects” value (LPS-induced sepsis) was “not observed”.

α-ketoglutarate [α-KG] was tested, and the “Binding to TET2^CD R1896M mutant (STD NMR)” value ([8]; R1896M mutation, not S1898F) was “weakens the binding”.

With `O=C(O)CC[N+](=O)[O-]` [3-NPA, 3-nitropropionic acid] the “Effect on global 5hmC” value (Irg1-KO RAW264.7 cells) was “little effect” and the “Intracellular accumulation of succinate” value (Irg1-KO RAW264.7 cells) was ≤ 1.5 mM.

For `NC(=O)CC[C@H](N)C(=O)O` [glutamine], the “Binding to recombinant human TET2^CD (STD NMR)” value [7] was “not”.

With `COC(=O)CCC(=O)C(=O)OC` [dimethyl-α-KG] the “Effect on OI-induced 5hmC reduction” value ([2]; increasing amount, together with OI) was “reversed”, the “Effect on 5hmC in LPS-treated cells” value (RAW264.7 cells [9]) was “restored 5hmC” and the “Nfkbiz mRNA” value (RAW264.7 cells [6]; LPS-stimulated Tet2-WT but not Tet2-KO cells) was “further increase”.

`CCCCCCCCOC(=O)[C@@H](O)CCC(=O)O` [Octyl-L-2HG] was tested, and the “Effect on 5hmC” value [2] was “dose-dependently reduced 5hmC”.

In the case of `O=C(O)/C=C/C(=O)O` [fumarate], the IC50 (mTET2^CD; read-out: IC50 toward mTET2^CD catalytic activity, 0.1 mM α-KG, 37°C 30 min) is reported as > 5000 µM.
